Bioassay records from PubChem BioAssay.
A selection: hits, their analogues and other compounds. The true share with any hit is near 3.7%.
KCNK3 inh – human KCNK3 channel inhibition, primary screen; O14649; CHO-KCNK3 thallium flux, FluxOR fluorescence; active compounds read low; B-score at 10 µM; hit rate 0.84% among 340,000; AID 602410;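 active means B-score under library mean minus 4 SD, starting fluorescence ratio at most library mean plus 5 SD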;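 further: more negative B-score means stronger inhibition of thallium flux through KCNK3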
Target sequence (O14649 whole entry, looked up): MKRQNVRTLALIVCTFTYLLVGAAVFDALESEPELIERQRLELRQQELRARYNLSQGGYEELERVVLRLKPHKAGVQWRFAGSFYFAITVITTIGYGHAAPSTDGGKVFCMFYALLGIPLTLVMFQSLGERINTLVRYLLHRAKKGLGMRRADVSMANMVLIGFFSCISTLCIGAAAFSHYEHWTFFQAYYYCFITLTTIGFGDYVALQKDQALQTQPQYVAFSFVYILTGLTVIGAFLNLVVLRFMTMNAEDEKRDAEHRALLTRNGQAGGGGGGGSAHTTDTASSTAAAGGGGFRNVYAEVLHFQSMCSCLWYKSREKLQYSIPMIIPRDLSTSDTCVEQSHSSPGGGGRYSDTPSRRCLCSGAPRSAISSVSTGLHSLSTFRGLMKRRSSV
hERG protect – hERG (human) protection from proarrhythmic block; Q12809; activation (rescue from dofetilide block), less the hit threshold, % at 10 µM; CHO-hERG, FluxOR thallium flux, dofetilide IC70 present; hit rate 0.51% among 310,000;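 active means activation above the mean of controls blocked by dofetilide plus 5 SD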;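 further: thallium influx through hERG after potassium depolarization seen as dye fluorescence rise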
Kir21 block – Kir2.1 (mouse) channel inhibition; P35561; B-score at 10 µM; HEK293-Kir2.1, FluxOR thallium flux fluorescence; active compounds read low; hit rate 0.85% among 310,000; AID 1672;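 active means fluorescence ratio B-score at or below minus 3 SD of library scores, with starting-brightness B-score within 2 SD, cut at about -4.2 in these data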;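 further: channel flux triggered by added potassium and thallium sulfate stimulus; B-score of peak minus minimum fluorescence over baseline after thallium stimulus; more negative B-score means stronger Kir2.1 block with less thallium influx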
KCNQ1 act – potentiates or activates the human KCNQ1 potassium channel; B-score at 10 µM; hit rate 0.35% among 310,000; AID 2648; P51787; CHO-K1 KCNQ1, thallium flux FluxOR fluorescence; active compounds read high;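 active means fluorescence ratio B-score, a plate-corrected score, at least three library SD, with initial intensity B-score within 5 SD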
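Assay system: stable KCNQ1 CHO-K1 line; medium: assay buffer, equal DMSO in all wells; timing: 90 min dye loading and 20 min compound exposure, both at room temperature; technique: kinetic FluxOR thallium fluorescence, 10-s 1-Hz baseline, 110-s post-stimulus read; read-out basis: B score of baseline-normalized fluorescence ratio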
KCNQ1 block – blocks the human KCNQ1 potassium channel | P51787 | CHO-K1 KCNQ1, FluxOR thallium flux fluorescence; active compounds read high | B-score at 10 µM | hit rate 1.3% among 310,000;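 active means compounds whose thallium flux B-score, printed positive for inhibition, exceeds three library SD while starting fluorescence stays within three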;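 further: channel opened by potassium depolarization with thallium stimulus after 20 min compound exposure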
KCNK9 block – inhibitors of human KCNK9 two-pore domain potassium channel; Q9NPC2; HEK293 KCNK9, FluxOR thallium flux fluorescence; active compounds read low; B-score at 10 µM; hit rate 1.2% among 310,000;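 active means ratio B-score over 3 SD below the library mean, with starting fluorescence within 5 SD of its mean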;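 further: negative B-score means less thallium flux so channel inhibition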
KCNK9 block conf – human KCNK9 inhibitor confirmation | shares compounds with KCNK9 block | HEK293 KCNK9 cells, FluxOR thallium flux fluorescence | inhibition, % at 10 µM | hit rate 43% among 4,900;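 active means thallium signal inhibited by more than 5 SD of the compound-free buffer control wells, on both duplicate plates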;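 further: 0% = assay buffer control wells without compound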
Kir21 sel – tests whether KCNK9 modulators also affect mouse Kir2.1; inhibition, % at 10 µM; hit rate 4% among 4,900; shares compounds with KCNK9 block; Kir2.1 cells, FluxOR thallium flux fluorescence;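 active means thallium signal drop more than 5 SD beyond the mean of the no-compound control wells, seen in both duplicate plates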;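 further: signal is fluorescence rise after thallium addition divided by baseline fluorescence; plate controls were assay buffer only for no effect and full block by chlorpromazine control for full effect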
KCNK9 uninduced – non-induced cell nonspecific activity of KCNK9 modulators | non-induced KCNK9-HEK293, FluxOR thallium flux | inhibition, % at 10 µM | AID 492997 | hit rate 40% among 4,900 | shares compounds with KCNK9 block;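 active means thallium signal drop beyond 5 SD of the untreated control mean, on both duplicate plates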;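 further: plate controls were buffer only IC0 wells for no effect and SID17386958 at its maximal inhibitory level for full effect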
Active calls of the source: *; i = inactive; . = not tested or not shown.

SMILES | KCNK3 inh | hERG protect | Kir21 block | KCNQ1 act | KCNQ1 block | KCNK9 block | KCNK9 block conf | Kir21 sel | KCNK9 uninduced
Cc1ccc(NC(=O)C(Nc2cccc(C)c2)c2ccccc2)cc1 (centres undefined) | i | -10.3 | 0.01 | i | i | i | 33.0%* | i | 32.5%*
CCc1ccc(C(C(=O)NC2CCCCC2)N(C(=O)c2csnn2)C2CC2)cc1 (centres undefined) | i | -9.4 | 0.77 | i | i | i | . | . | .
CCN(CC(=O)NCCCN1CCOCC1)S(=O)(=O)c1ccc(Cl)cc1 | i | -4.6 | -0.31 | i | i | i | . | . | .
Cc1c(Cl)cccc1NC(=S)N1CCCN(Cc2ccccc2F)C1 | i | -16.0 | -1.35 | i | i | i | . | . | .
COc1ccc2c(C)cc(SCC(=O)Nc3nsc(-c4ccc(C)cc4)n3)nc2c1 | i | -21.5 | -0.3 | i | i | -13.7* | 48.0%* | i | i
Cc1ccc(C(=O)c2coc3c2C(=O)C(=O)c2ccccc2-3)cc1 | i | -9.1 | -0.44 | i | i | -9.36* | i | i | i
COc1ccc(COC(=O)Nc2cc3c(C(F)(F)F)nn(C)c3s2)cc1 | i | -10.7 | -0.52 | i | i | i | i | i | i
O=C(c1ccc2nc(N3CCOCC3)sc2c1)N1CCC(Cc2ccccc2)CC1 | i | -13.5 | -1.2 | i | i | i | i | i | i
O=S(=O)(c1ccc(Cl)cc1)N1CCN=C1SCc1cccnc1 | i | -9.9 | 2.64 | i | i | i | . | . | .
Clc1cccc(Cl)c1CSc1nnc(/C=C/c2ccccc2)o1 | i | -10.9 | -2.07 | i | i | i | i | i | 29.0%*
CC(C)CN1CC(C)C(=O)NC1=S (centres undefined) | i | . | . | . | . | . | . | . | .
CCc1cccc(C)c1N(C(=O)Cn1c(COC)nc2ccccc21)C(C)COC (centres undefined) | i | -10.2 | 2.74 | i | i | -10* | 40.5%* | i | 25.0%*
COc1ccc(/C=C/C(=O)c2ccccc2)cc1COc1ccccc1F | -11.6* | -12.4 | 1.03 | i | i | -11.6* | 50.0%* | i | 32.0%*
CNS(=O)(=O)c1cccc(C(=O)OCc2cc(Cl)cc3c2OCOC3)c1 | i | -8.8 | -0.27 | i | i | -12.6* | 48.5%* | i | i
Cc1ccc(NC(=O)C(Nc2ccccc2)c2ccccc2)cc1 (centres undefined) | i | -9.4 | -0.1 | i | i | i | . | . | .
CCOc1cc(/C=C2\C(=N)N3N=C(S(C)(=O)=O)SC3=NC2=O)ccc1OCCOc1cccc(OC)c1 | i | -17.4 | 1.84 | i | i | i | . | . | .
CCOC(=O)c1nc(Nc2cc(Cl)ccc2OC)c2ccccc2n1 | i | -2.6 | -1.25 | i | i | -13.1* | 46.5%* | i | i
COc1ccc(C(CNC(=O)C(Cc2ccccc2)NC(N)=O)N(C)C)cc1 (centres undefined) | i | -4.5 | 0.64 | i | i | i | . | . | .
COc1ccccc1/C=C/c1nc(S(=O)(=O)c2ccccc2)c(N(C)C)o1 | i | -8.4 | -0.35 | i | i | -10.7* | 53.0%* | i | 28.5%*
O=S(=O)(c1ccccc1)N1N=C(c2cccs2)CC1c1ccc(Br)cc1 (centres undefined) | i | -10.8 | 0.11 | i | i | -13.4* | 37.0%* | i | 44.5%*
